Measured values as given in ChEMBL document CHEMBL1765085, “Cytotoxic and apoptosis-inducing activities of triterpene acids from Poria cocos” (J Nat Prod, 2011).
The source made the active and inactive calls. The rule behind the calls is not given here.

Legend:
[1] = test system: OVCAR-3; test: Cytotoxicity in human OVCAR3 cells assessed as cell viability after 48 hrs by MTT assay; type: functional, cell-based; details: OVCAR-3, 48 h
Method in brief: (§1)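 Growth conditions: RPMI 1640 for HL60, CRL1579, NIH:OVCAR-3, SK-BR-3, DU145 and PANC-1; D-MEM for A549; MEM for WI-38; all with 10% FBS and antibiotics, 37 °C, 5% CO2. Seeded at 3 × 10^3 cells/well (OVCAR-3 1 × 10^4), then treated 48 h with 10^-4 to 10^-6 M. MTT for 3 h, formazan dissolved in 0.04 M HCl/2-propanol, A570/630. IC50 (50% growth inhibition) from triplicates.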

[2] = test system: A549; test: Induction of mitochondrial signal transduction pathway-mediated apoptosis in human A549 cells assessed as increase in cleaved caspase-8 level at 30 uM after 24 to 48 hrs by Western blot analysis
[3] = test system: HL-60; test: Cell cycle arrest in human HL60 cells assessed as accumulation at sub-G1 phase at 30 uM after 48 hrs by flow cytometry (reference value: 3.0%); type: functional
Method in brief: (§2)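 Cells seeded at 1 × 10^5 per sample for HL60 and 1.5 × 10^5 for A549, then exposed to 30 μM for 0, 24 or 48 h. After a PBS wash, DNA was stained with Nim-DAPI for 10 min at room temperature. Phase distribution was read by flow cytometry, with the sub-G1 (fragmented DNA) fraction taken as the apoptosis index. Values are means of three experiments.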

[4] = test system: A549; test: Cell cycle arrest in human A549 cells assessed as accumulation at S phase at 30 uM after 24 hrs by flow cytometry (reference value: 27.7%); type: functional; method in brief: as §2
[5] = test system: A549; test: Induction of apoptosis in human A549 cells assessed as necrotic cells at 30 uM after 48 hrs by AnnexinV/propidium iodide staining (Rvb =3.4%); type: functional
[6] = test system: A549; test: Induction of apoptosis in human A549 cells assessed as early apoptotic cells at 30 uM after 48 hrs by AnnexinV/propidium iodide staining (Rvb =4.3%); type: functional
[7] = test system: HL-60; test: Induction of mitochondrial signal transduction pathway-mediated apoptosis in human HL60 cells assessed as increase in cleaved caspase-3 level at 30 uM after 8 hrs by Western blot analysis; type: functional, cell-based
Method in brief: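 HL60 cells (1 × 10^6) were pre-incubated 24 h, then given 30 μM for 8 or 24 h. Whole-cell lysates were run on 15% SDS-PAGE, transferred to PVDF and probed overnight at 4 °C for procaspase and cleaved caspase-3, with β-actin as loading control.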

[8] = test system: A549; test: Induction of apoptosis in human A549 cells assessed as viable cells at 30 uM after 48 hrs by AnnexinV/propidium iodide staining (Rvb =91.2%); type: functional; details: A549, 48 h, read-out: Activity
[9] = test system: A549; test: Induction of mitochondrial signal transduction pathway-mediated apoptosis in human A549 cells assessed as increase in cleaved caspase-3 level at 30 uM after 24 to 48 hrs by Western blot analysis
[10] = test system: HL-60; test: Induction of mitochondrial signal transduction pathway-mediated apoptosis in human HL60 cells assessed as increase in cleaved caspase-9 level at 30 uM after 8 hrs by Western blot analysis; type: functional, cell-based
Method in brief: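 HL60 cells (1 × 10^6) pre-incubated 24 h, then exposed to 30 μM final for 8 h. Whole-cell lysates in extraction buffer, resolved on 15% SDS-PAGE, blotted to PVDF, probed overnight at 4 °C with anti-caspase-8 or anti-caspase-9 primary antibodies, β-actin as loading reference. Procaspase loss and cleaved caspase bands read.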

[11] = test system: A549; test: Cell cycle arrest in human A549 cells assessed as accumulation at S phase at 30 uM after 48 hrs by flow cytometry (reference value: 27.7%); type: functional; method in brief: as §2
[12] = test system: A549; test: Cell cycle arrest in human A549 cells assessed as accumulation at sub-G1 phase at 30 uM after 24 hrs by flow cytometry (reference value: 3.1%); type: functional; method in brief: as §2
[13] = test system: A549; test: Induction of apoptosis in human A549 cells assessed as necrotic cells at 30 uM after 24 hrs by AnnexinV/propidium iodide staining (Rvb =3.4%); type: functional
[14] = test system: HL-60; test: Cytotoxicity in human HL60 cells assessed as cell viability after 48 hrs by MTT assay; type: functional, cell-based; details: HL-60, 48 h; method in brief: as §1
[15] = test system: HL-60; test: Induction of apoptosis in human HL60 cells assessed as early apoptotic cells at 30 uM after 24 hrs by AnnexinV/propidium iodide staining (Rvb =7.6%)
[16] = test system: HL-60; test: Induction of apoptosis in human HL60 cells assessed as late apoptotic cells at 30 uM after 48 hrs by AnnexinV/propidium iodide staining (Rvb =3.3%); type: functional
[17] = test system: A549; test: Cytotoxicity in human A549 cells assessed as cell viability after 48 hrs by MTT assay; type: functional, cell-based; details: A549, 48 h; method in brief: as §1
[18] = test system: HL-60; test: Cell cycle arrest in human HL60 cells assessed as accumulation at G2/M phase at 30 uM after 48 hrs by flow cytometry (reference value: 6.0%); type: functional; method in brief: as §2
[19] = test system: WI-38; test: Cytotoxicity against human WI38 cells assessed as cell viability after 48 hrs by MTT assay; type: cell-based; details: WI-38, 48 h; method in brief: as §1
[20] = test system: SK-BR-3; test: Cytotoxicity in human SK-BR-3 cells assessed as cell viability after 48 hrs by MTT assay; type: functional, cell-based; details: SK-BR-3, 48 h; method in brief: as §1
[21] = test system: A549; test: Induction of mitochondrial signal transduction pathway-mediated apoptosis in human A549 cells assessed as decrease in Bcl-2 level at 30 uM after 24 to 48 hrs by Western blot analysis; type: functional, cell-based
Method in brief: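 A549 cells (1.5 × 10^5) were pre-incubated 24 h, then given 30 μM for 24 or 48 h. Whole-cell lysates were run on 15% SDS-PAGE, transferred to PVDF and probed overnight at 4 °C for Bax, Bcl-2 and β-actin. The Bcl-2 band was quantified by densitometry relative to untreated cells, n = 3.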

[22] = test system: A549; test: Induction of apoptosis in human A549 cells assessed as viable cells at 30 uM after 24 hrs by AnnexinV/propidium iodide staining (Rvb =91.2%); type: functional; details: A549, 24 h, read-out: Activity
[23] = test system: HL-60; test: Cell cycle arrest in human HL60 cells assessed as accumulation at Go/G1 phase at 30 uM after 24 hrs by flow cytometry (reference value: 51.4%); type: functional; method in brief: as §2
[24] = test system: A549; test: Induction of apoptosis in human A549 cells assessed as late apoptotic cells at 30 uM after 24 hrs by AnnexinV/propidium iodide staining (Rvb =1.1%); type: functional
[25] = test system: A549; test: Cell cycle arrest in human A549 cells assessed as accumulation at G2/M phase at 30 uM after 24 hrs by flow cytometry (reference value: 4.9%); type: functional; method in brief: as §2
[26] = test system: DU-145; test: Cytotoxicity in human DU145 cells assessed as cell viability after 48 hrs by MTT assay; type: functional, cell-based; details: DU-145, 48 h; method in brief: as §1
[27] = test system: HL-60; test: Induction of mitochondrial signal transduction pathway-mediated apoptosis in human HL60 cells assessed as decrease in Bcl-2 level at 30 uM after 8 to 24 hrs by Western blot analysis; details: TDE = time-dependent effect

## C=C(CC[C@@H](CO)[C@H]1[C@H](O)C[C@@]2(C)C3=CC[C@@H](C(=C)C)[C@](C)(CCCO)C3=CC[C@]12C)C(C)C [PORICOTRIOL A]
[1]
  IC50: 2.2 µM
[2]
  Activity: inactive
[3]
  Activity: 38.7%
[4]
  Activity: 7.8%
[5]
  Activity: 6.3%
[6]
  Activity: 24.1%
[7]
  Activity: Active
[8]
  viability at 30 µM: 49.3%
[9]
  Activity: inactive
[10]
  Activity: Active
[11]
  Activity: 6%
[12]
  Activity: 7.5%
[13]
  Activity: 4.3%
[14]
  IC50: 1.9 µM
[15]
  Activity: 48.1%
[16]
  Activity: 30.4%
[17]
  IC50: 4.2 µM
[18]
  Activity: 10.9%
[19]
  IC50: 55.7 µM
[20]
  IC50: 1.2 µM
[21]
  Activity: Active
[22]
  viability at 30 µM: 89.2%
[23]
  Activity: 62.3%
[24]
  Activity: 2.9%
[25]
  Activity: 7.5%
[26]
  IC50: 14.5 µM
[27]
  Activity: tde
